Results: ChEMBL document CHEMBL1671747, “Efficacy and safety of intravenous peramivir for treatment of seasonal influenza virus infection” (Antimicrob Agents Chemother, 2010)
Active and inactive are the calls of the source. The calls are words filed in the database; no cut-off is given here.

Tests used:
Homo sapiens [1] = test: Toxicity in human patient infected with Influenza virus assessed as increase in blood glucose at 600 mg, iv; format: organism-based; settings: in vivo
Outline: (§1)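 One IV dose of 300 or 600 mg or placebo was given to adults with influenza. Blood (hematology, biochemistry) and urine (including NAG, β2- and α1-microglobulin, protein) were sampled at baseline, day 3 and day 14 by blinded technicians. Adverse-event incidence versus placebo was compared by Fisher's exact test.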

Homo sapiens [2] = test: Toxicity in human patient infected with Influenza virus assessed as occurrence of bronchitis at 300 mg, iv; format: organism-based; settings: in vivo
Outline: (§2)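 In this randomized trial, subjects received a single intravenous infusion of peramivir (300 mg or 600 mg) or matching placebo; the median infusion lasted 0.63 h. Subjects were followed at visits on days 1, 2 (optional), 3, 5, 9 and 14. Adverse-event incidences across the 298 treated subjects were compared with placebo using Fisher's exact test.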

Homo sapiens [3] = test: Toxicity in human patient infected with Influenza virus assessed as increase in alanine aminotransferase at 300 mg, iv; format: organism-based; settings: in vivo; outline: as §1
Plasma [4] = test: Plasma concentration in human at 300 mg, iv after 36 to 48 hrs; format: ADME, organism-based; settings: in vivo
Outline: (§3)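 Subjects received a single IV infusion of 300 or 600 mg (mean 5.0 or 10.0 mg/kg; median infusion 0.63 h). Plasma was sampled just before the infusion ended, and on days 2 and 3. Samples were deproteinized and run on C18 LC/MS-MS. Values are medians at end of infusion, 18–24 h and 36–48 h after infusion.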

Homo sapiens [5] = test: Toxicity in human patient infected with Influenza virus assessed as nasopharyngitis at 600 mg, iv; format: organism-based; settings: in vivo; outline: as §2
Homo sapiens [6] = test: Toxicity in human patient infected with Influenza virus assessed as beta2 microglobulin in urine at 600 mg, iv; format: organism-based; settings: in vivo; outline: as §1
Homo sapiens [7] = test: Toxicity in human patient infected with Influenza virus assessed as beta-N-Acetyl-D-glucosaminidase at 300 mg, iv; format: organism-based; settings: in vivo; outline: as §1
Plasma [8] = test: Plasma concentration in human at 300 mg, iv; format: ADME; outline: as §3
Homo sapiens [9] = test: Toxicity in human patient infected with Influenza virus assessed as increase in blood lactate dehydrogenase at 300 mg, iv; format: organism-based; settings: in vivo; outline: as §1
[10] = test system: unidentified influenza virus; test: Antiviral activity against Influenza virus infected in human patient assessed as reduction in fever at 300 mg, iv after 24 hrs; format: functional, organism-based
Outline: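 A single IV dose of 300 or 600 mg or placebo was given to adults with seasonal influenza. The outcome was the proportion of subjects with postbaseline normal temperature (<37.0°C). Groups were compared by Mantel-Haenszel test stratified for smoking and baseline composite symptom score.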

Influenza A virus [11] = test: Antiviral activity against Influenza A virus H1N1 infected in human patient assessed as alleviation time of symptoms at 600 mg, iv (reference value: 81.4 hrs); format: functional
Homo sapiens [12] = test: Toxicity in human patient infected with Influenza virus assessed as increase in lymphocyte at 300 mg, iv; format: organism-based; settings: in vivo; outline: as §1
Homo sapiens [13] = test: Toxicity in human patient infected with Influenza virus assessed as increase in alpha1 Microglobulin at 300 mg, iv; format: organism-based; settings: in vivo; outline: as §1
Homo sapiens [14] = test: Toxicity in human patient infected with Influenza virus assessed as white blood cells-positive urine at 600 mg, iv; format: organism-based; settings: in vivo
Outline: (§4)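 Subjects received a single intravenous peramivir dose (300 or 600 mg) or placebo, infused over a median of 0.63 h. Urinalysis covered protein, albumin and sediment, among other analytes. Urine was collected at baseline and on days 3 and 14 and tested by blinded technicians. Incidence in the safety population (n = 298 treated) was compared with placebo by Fisher's exact test.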

Homo sapiens [15] = test: Toxicity in human patient infected with Influenza virus assessed as proteinuria at 300 mg, iv; format: organism-based; settings: in vivo; outline: as §4
Homo sapiens [16] = test: Toxicity in human patient infected with Influenza virus assessed as prolongation of electrocardiogram QT interval at 300 mg, iv; format: organism-based; settings: in vivo
Influenza B virus = test: Antiviral activity against influenza B virus infected in MDCK cells assessed as inhibition of neuraminidase activity by fluorimetric assay; format: functional, organism-based
Outline: (§5)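 Viruses were isolated from baseline patient swabs on MDCK cells. Neuraminidase inhibition was measured by a standard fluorometric assay. IC50 came from plotting percent inhibition of neuraminidase activity against inhibitor concentration, reported as mean ± SD of three independent experiments.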

Plasma [17] = test: Plasma concentration in human at 600 mg, iv; format: ADME; outline: as §3
Homo sapiens [18] = test: Toxicity in human patient infected with Influenza virus assessed as decrease in total Protein at 300 mg, iv; format: organism-based; settings: in vivo; outline: as §1
Homo sapiens [19] = test: Toxicity in human patient infected with Influenza virus assessed as decrease in white blood cell count at 600 mg, iv; format: organism-based; settings: in vivo; outline: as §1
Homo sapiens [20] = test: Toxicity in human patient infected with Influenza virus assessed as increase in blood glucose at 300 mg, iv; format: organism-based; settings: in vivo; outline: as §1
Homo sapiens [21] = test: Toxicity in human patient infected with Influenza virus assessed as nausea at 300 mg, iv; format: organism-based; settings: in vivo; outline: as §2
Influenza A virus [22] = test: Antiviral activity against influenza A virus H3N2 infected in MDCK cells assessed as inhibition of neuraminidase activity by fluorimetric assay; format: functional, organism-based; outline: as §5
Homo sapiens [23] = test: Toxicity in human patient infected with Influenza virus assessed as urine containing albumine at 600 mg, iv; format: organism-based; settings: in vivo; outline: as §4
[24] = test system: unidentified influenza virus; test: Antiviral activity against Influenza virus infected in human patient assessed as decrease in virus-positive patients at 600 mg, iv on day 9; format: functional
Outline: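 Nasal and throat swabs were taken at baseline and on days 2, 3, 5 and 9, held in 2 ml transport medium, and titrated on MDCK cells in triplicate: 10-fold dilutions, 3 μg/ml trypsin, 1 h adsorption, washes, then 3 days at 37°C. CPE gave TCID50/ml by Spearman-Karber; positive meant ≥1.1 log10 TCID50/ml. Proportions were compared by Mantel-Haenszel test stratified for smoking and baseline score.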

Influenza A virus [25] = test: Antiviral activity against influenza A virus infected in MDCK cells assessed as inhibition of neuraminidase activity by fluorimetric assay; format: functional, organism-based; outline: as §5
Plasma [26] = test: Plasma concentration in human at 300 mg, iv after 18 to 24 hrs; format: ADME, organism-based; settings: in vivo; outline: as §3
[27] = test system: unidentified influenza virus; test: Antiviral activity against Influenza virus infected in human patient assessed as resumption time of usual activities at 300 mg, iv; format: functional
Homo sapiens [28] = test: Toxicity in human patient infected with Influenza virus assessed as increase in lymphocyte at 600 mg, iv; format: organism-based; settings: in vivo; outline: as §1
Homo sapiens [29] = test: Toxicity in human patient infected with Influenza virus assessed as proteinuria at 600 mg, iv; format: organism-based; settings: in vivo; outline: as §4
Homo sapiens [30] = test: Toxicity in human patient infected with Influenza virus assessed as urine containing albumine at 300 mg, iv; format: organism-based; settings: in vivo; outline: as §4
Homo sapiens [31] = test: Toxicity in human patient infected with Influenza virus assessed as white blood cells-positive urine at 300 mg, iv; format: organism-based; settings: in vivo; outline: as §4
Homo sapiens [32] = test: Toxicity in human patient infected with Influenza virus assessed as occurrence of nausea at 300 mg, iv; format: organism-based; settings: in vivo; outline: as §2
Homo sapiens [33] = test: Toxicity in human patient infected with Influenza virus assessed as occurrence of diarrhea at 300 mg, iv; format: organism-based; settings: in vivo; outline: as §2
Plasma [34] = test: Plasma concentration in human at 600 mg, iv after 36 to 48 hrs; format: ADME, organism-based; settings: in vivo; outline: as §3

Q: Which results are given for CCC(CC)[C@H](NC(C)=O)[C@@H]1[C@H](O)[C@@H](C(=O)O)C[C@H]1NC(=N)N [PERAMIVIR ANHYDROUS]?
A: Activity (Homo sapiens [1]): Toxic; Activity (Homo sapiens [2]): 3%; Activity (Homo sapiens [3]): Toxic; Cp (Plasma [4]): 5.01 ng/mL; Activity (Homo sapiens [5]): Toxic; Activity (Homo sapiens [6]): Toxic; Activity (Homo sapiens [7]): Toxic; Cp (Plasma [8]): 18100 ng/mL; Activity (Homo sapiens [9]): Toxic; Activity [10]: Active; Time (Influenza A virus [11]): 62.6 h; Activity (Homo sapiens [12]): Toxic; Activity (Homo sapiens [13]): Toxic; Activity (Homo sapiens [14]): Toxic; Activity (Homo sapiens [15]): Toxic; Activity (Homo sapiens [16]): 2%; IC50 (Influenza B virus): 3 nM; Cp (Plasma [17]): 36300 ng/mL; Activity (Homo sapiens [18]): Toxic; Activity (Homo sapiens [19]): Toxic; Activity (Homo sapiens [20]): Toxic; Activity (Homo sapiens [21]): Toxic; IC50 (Influenza A virus [22]): 3.51 nM; Activity (Homo sapiens [23]): Toxic; inhibition (INH) [24]: 1.1%; IC50 (Influenza A virus [25]): 1.72 nM; Cp (Plasma [26]): 14.8 ng/mL; Time [27]: 125.6 h; Activity (Homo sapiens [28]): Toxic; Activity (Homo sapiens [29]): Toxic; Activity (Homo sapiens [30]): Toxic; Activity (Homo sapiens [31]): Toxic; Activity (Homo sapiens [32]): 3%; Activity (Homo sapiens [33]): 14.1%; Cp (Plasma [34]): 10.7 ng/mL
